From ChEMBL document CHEMBL1773060, “Two-step synthesis of novel, bioactive derivatives of the ubiquitous cofactor nicotinamide adenine dinucleotide (NAD)” (J Med Chem, 2011)
Activity calls are given as the source filed them. The calls are words filed in the database; no cut-off is given here.

Tests used:
[1] = target: T1, NAD-dependent protein deacetylase sirtuin-2 (Homo sapiens) (UniProt Q8IXJ6); assay: Inhibition of human recombinant N-terminally His6-tagged SIRT2 at 50 uM after 4 hrs by homogeneous fluorescent deacetylase assay
T1 sequence (whole entry): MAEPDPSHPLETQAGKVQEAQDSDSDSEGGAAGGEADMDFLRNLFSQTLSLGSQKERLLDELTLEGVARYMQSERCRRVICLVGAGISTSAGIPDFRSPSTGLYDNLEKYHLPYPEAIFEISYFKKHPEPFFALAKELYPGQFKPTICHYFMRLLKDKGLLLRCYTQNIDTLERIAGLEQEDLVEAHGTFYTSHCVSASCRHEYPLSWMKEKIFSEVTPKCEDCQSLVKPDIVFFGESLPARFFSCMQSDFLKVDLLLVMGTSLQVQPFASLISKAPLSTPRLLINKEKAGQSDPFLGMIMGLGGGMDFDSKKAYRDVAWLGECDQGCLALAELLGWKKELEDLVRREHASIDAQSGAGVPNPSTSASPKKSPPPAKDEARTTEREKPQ

[2] = target: T2, NAD-dependent protein deacetylase sirtuin-1 (Homo sapiens) (UniProt Q96EB6); assay: Inhibition of human recombinant GST-tagged SIRT1 at 50 uM after 4 hrs by homogeneous fluorescent deacetylase assay
T2 sequence (whole entry): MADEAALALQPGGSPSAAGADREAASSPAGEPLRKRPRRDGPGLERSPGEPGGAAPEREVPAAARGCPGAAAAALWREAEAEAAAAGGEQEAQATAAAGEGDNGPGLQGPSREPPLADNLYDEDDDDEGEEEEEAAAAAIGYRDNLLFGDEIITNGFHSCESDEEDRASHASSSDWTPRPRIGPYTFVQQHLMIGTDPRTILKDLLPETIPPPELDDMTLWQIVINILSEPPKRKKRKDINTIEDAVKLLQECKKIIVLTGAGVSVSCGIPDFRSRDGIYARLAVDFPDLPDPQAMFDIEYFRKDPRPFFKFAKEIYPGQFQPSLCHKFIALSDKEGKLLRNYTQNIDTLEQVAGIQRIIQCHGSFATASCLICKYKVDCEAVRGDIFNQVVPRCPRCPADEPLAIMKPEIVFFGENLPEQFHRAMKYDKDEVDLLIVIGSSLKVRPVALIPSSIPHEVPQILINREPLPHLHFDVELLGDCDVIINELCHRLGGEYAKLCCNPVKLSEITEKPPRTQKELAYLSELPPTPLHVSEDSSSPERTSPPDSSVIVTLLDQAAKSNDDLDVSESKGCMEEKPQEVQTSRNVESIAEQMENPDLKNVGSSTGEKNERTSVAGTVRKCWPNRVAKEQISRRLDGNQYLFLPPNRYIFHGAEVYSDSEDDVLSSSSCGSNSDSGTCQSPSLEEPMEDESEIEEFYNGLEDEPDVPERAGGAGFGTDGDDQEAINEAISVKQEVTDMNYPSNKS

[3] = target: T2, NAD-dependent protein deacetylase sirtuin-1 (Homo sapiens); assay: Activity at human recombinant GST-tagged SIRT1 assessed as conversion of acetyllysine substrate to 7-amino-4-methylcoumarin at 500 uM by fluorescence-based assay
[4] = target: T1, NAD-dependent protein deacetylase sirtuin-2 (Homo sapiens); assay: Activity at human recombinant GST-tagged SIRT2 assessed as conversion of […] at 500 uM by fluorescence-based assay; conditions: in the assay text read “His6-tagged” for “GST-tagged”
How it was run: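 Analogues, with NAD for comparison, were supplied at 500 μM as cosubstrate in place of NAD, in 8.3% (v/v) DMSO. Reaction used Z-(Ac)Lys-AMC (10.5 μM), 4 h at 37 °C. Trypsin/nicotinamide development followed, then fluorescence at ex 390/em 460 nm. Conversion compared against a blank without cofactor.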

Compound | inhibition [1] [%] | inhibition [2] [%] | Activity [3] | Activity [4]
Nc1ncnc2c1nc(Br)n2[C@@H]1O[C@H](COP(=O)(O)O)[C@@H](O)[C@H]1O | < 10 | < 10 | – | –
NC(=O)c1ccc[n+]([C@@H]2O[C@H](COP(=O)([O-])OP(=O)(O)OC[C@H]3O[C@@H](n4c(-c5ccc(Cl)cc5)nc5c(N)ncnc54)[C@H](O)[C@@H]3O)[C@@H](O)[C@H]2O)c1 | – | 30 | – | –
Cc1ccc(-c2nc3c(N)ncnc3n2[C@@H]2O[C@H](COP(=O)(O)OP(=O)([O-])OC[C@H]3O[C@@H]([n+]4cccc(C(N)=O)c4)[C@H](O)[C@@H]3O)[C@@H](O)[C@H]2O)cc1 | – | 20 | – | –
Nc1ncnc2c1nc(-c1ccccc1)n2[C@@H]1O[C@H](CO)[C@@H](O)[C@H]1O | < 10 | < 10 | – | –
Nc1ncnc2c1nc(Br)n2[C@@H]1O[C@H](CO)[C@@H](O)[C@H]1O | 16 | < 10 | – | –
COc1ccc(-c2nc3c(N)ncnc3n2[C@@H]2O[C@H](COP(=O)(O)OP(=O)([O-])OC[C@H]3O[C@@H]([n+]4cccc(C(N)=O)c4)[C@H](O)[C@@H]3O)[C@@H](O)[C@H]2O)cc1 | – | 18 | – | –
NC(=O)c1ccc[n+]([C@@H]2O[C@H](COP(=O)([O-])OP(=O)(O)OC[C@H]3O[C@@H](n4c(-c5ccco5)nc5c(N)ncnc54)[C@H](O)[C@@H]3O)[C@@H](O)[C@H]2O)c1 | 35 | 16 | – | –
NC(=O)c1ccc[n+]([C@@H]2O[C@H](COP(=O)([O-])OP(=O)(O)OC[C@H]3O[C@@H](n4c(Br)nc5c(N)ncnc54)[C@H](O)[C@@H]3O)[C@@H](O)[C@H]2O)c1 | – | 31 | – | –
NC(=O)c1ccc[n+]([C@@H]2O[C@H](COP(=O)([O-])OP(=O)(O)OC[C@H]3O[C@@H](n4c(-c5ccccc5)nc5c(N)ncnc54)[C@H](O)[C@@H]3O)[C@@H](O)[C@H]2O)c1 | – | 17 | Active | Active
